Data on 28 compounds can be found in ChEMBL document CHEMBL1155031, “Structure-activity relationships of 7-deaza-6-benzylthioinosine analogues as ligands of Toxoplasma gondii adenosine kinase” (J Med Chem, 2008).

One may read the Ki as a measure of affinity in units of concentration, obtained from inhibition or displacement. Read a low Ki as a stronger hold on the target. A word on the IC50: it is the point on the concentration scale where inhibition reaches its midpoint.

One data set concerns the target T1, Adenosine kinase (Toxoplasma gondii, UniProt Q9TVW2).
T1 sequence (Q9TVW2 whole entry): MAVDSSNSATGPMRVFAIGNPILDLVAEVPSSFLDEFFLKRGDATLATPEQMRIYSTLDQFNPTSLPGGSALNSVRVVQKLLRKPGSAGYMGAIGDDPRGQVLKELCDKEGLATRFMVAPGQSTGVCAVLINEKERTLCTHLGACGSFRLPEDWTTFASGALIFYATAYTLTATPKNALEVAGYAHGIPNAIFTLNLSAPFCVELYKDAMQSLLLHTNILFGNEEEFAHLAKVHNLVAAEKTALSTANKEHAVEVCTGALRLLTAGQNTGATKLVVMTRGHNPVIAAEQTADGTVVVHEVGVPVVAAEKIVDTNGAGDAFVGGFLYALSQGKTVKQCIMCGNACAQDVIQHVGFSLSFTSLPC
Nature of the data set: Binding affinity to purified Toxoplasma gondii adenosine kinase. The essentials: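 Radiometric assay at 37 °C in 50 mM Tris-Cl pH 7.4 with 2.5 mM ATP, 5 mM MgCl₂, creatine phosphate/creatine kinase regeneration and 5 µM [8-¹⁴C]adenosine, plus varied inhibitor. Reaction stopped by boiling, then adenosine and AMP separated by TLC and quantified. Apparent Ki from Dixon plots (1/V vs [I]), taken as equal to apparent Km for alternative substrates. Mean ± SD, ≥2 experiments in triplicate.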

In data set [1] the test system is Toxoplasma gondii. Nature of the data set: Antitoxoplasma activity against adenosine kinase deficient Toxoplasma gondii TgAK-3 assessed as survival at 10 uM after 18 hrs by [5,6-[…]]uracil incorporation assay. The class given is functional. In short, it runs like this:
(§1)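 Human foreskin fibroblast monolayers (≤20 passages, RPMI 1640) seeded ~5×10⁵ cells/well, attached 24 h at 37 °C, 5% CO2. Infected with isolated tachyzoites at 1 parasite/cell in 3% FBS for 1 h, then washed. Compounds were dissolved in 50% ethanol and added at final 0, 5, 10, 25 or 50 µM with 10% FBS. Survival was read as radiolabeled uracil incorporation into TCA-precipitated nucleic acid versus untreated controls, at least in triplicate.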

Data set [2] in a line: Toxicity against human foreskin fibroblasts at 50 uM after 48 hrs by MTT method. Conditions: read-out: Survival. The class given is cell-based, Fibroblast. The essentials: (§2)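 Uninfected human foreskin fibroblasts (≤20 passages, RPMI 1640) seeded ~10⁵ cells/well and attached ≥24 h at 37 °C, 5% CO2. Compound in medium added to final concentrations, then 48 h incubation. MTT was added for 4 h, formazan dissolved in DMSO and absorbance read at 540 nm. At least two independent experiments, each in triplicate.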
Background: Tetrazolium dyes change colour on reduction, which living cells bring about.

The subject of data set [3] is Toxoplasma gondii. Nature of the data set: Antitoxoplasma activity against wild type Toxoplasma gondii RH assessed as survival at 50 uM after 18 hrs by [5,6-[…]]uracil incorporation assay. In kind it is functional. In short, it runs like this:
as §1

Data set [4] concerns Toxoplasma gondii. The experiment in a line: Antitoxoplasma activity against wild type Toxoplasma gondii RH assessed as survival at 25 uM after 18 hrs by [5,6-[…]]uracil incorporation assay. In kind it is functional. The essentials:
as §1

Data set [5] has as its system Toxoplasma gondii. Nature of the data set: Antitoxoplasma activity against wild type Toxoplasma gondii RH assessed as survival after 18 hrs by [5,6-[…]]uracil incorporation assay. The class given is functional, organism-based.
In data set [6] the test system is Toxoplasma gondii. The experiment in a line: Antitoxoplasma activity against wild type Toxoplasma gondii RH assessed as survival at 5 uM after 18 hrs by [5,6-[…]]uracil incorporation assay. The class given is functional. The essentials: as §1
A short description of data set [7]: Toxicity against human foreskin fibroblasts at 5 uM after 48 hrs by MTT method. The class given is cell-based, Fibroblast. The conditions noted are these: read-out: Survival. In short, it runs like this: as §2
A short description of data set [8]: Toxicity against human foreskin fibroblasts at 10 uM after 48 hrs by MTT method. Conditions: read-out: Survival. The class given is cell-based, Fibroblast. The essentials: as §2
Data set [9] relates to Toxoplasma gondii. The experiment in a line: Antitoxoplasma activity against adenosine kinase deficient Toxoplasma gondii TgAK-3 assessed as survival at 5 uM after 18 hrs by [5,6-[…]]uracil incorporation assay. In kind it is functional. The essentials:
as §1

Data set [10] is described as follows: Toxicity against human foreskin fibroblasts at 25 uM after 48 hrs by MTT method. The class given is cell-based, Fibroblast. The conditions noted are these: read-out: Survival. The essentials:
as §2

In data set [11] the test system is Toxoplasma gondii. The experiment in a line: Antitoxoplasma activity against adenosine kinase deficient Toxoplasma gondii TgAK-3 assessed as survival at 50 uM after 18 hrs by [5,6-[…]]uracil incorporation assay. In kind it is functional. The essentials: as §1
Data set [12] concerns Toxoplasma gondii. Nature of the data set: Antitoxoplasma activity against adenosine kinase deficient Toxoplasma gondii TgAK-3 assessed as survival at 25 uM after 18 hrs by [5,6-[…]]uracil incorporation assay. In kind it is functional. The essentials:
as §1

Data set [13] has as its system Toxoplasma gondii. Nature of the data set: Antitoxoplasma activity against wild type Toxoplasma gondii RH assessed as survival at 10 uM after 18 hrs by [5,6-[…]]uracil incorporation assay. The class given is functional. In short, it runs like this:
as §1

`OC[C@H]1O[C@@H](n2ccc3c(SCc4ccccc4)ncnc32)[C@H](O)[C@@H]1O` registered a Ki on Adenosine kinase of 28 µM.
`OC[C@H]1O[C@@H](n2ccc3c(SCc4ccc(F)cc4)ncnc32)[C@H](O)[C@@H]1O` gave a Ki at Adenosine kinase of 37 µM.
Consider `N#Cc1ccc(CSc2ncnc3c2ccn3[C@@H]2O[C@H](CO)[C@@H](O)[C@H]2O)cc1`, for which the survival at 10 µM in the data set with Toxoplasma gondii [1] worked out at 100%; with Toxoplasma gondii [13], 4%. In addition, the viability at 48 h, 50 µM in data set [2] stood at 82.1%. For the same compound, the survival at 50 µM amounted to 0% in the data set with Toxoplasma gondii [3] and 100% in the data set with Toxoplasma gondii [11]. The survival at 25 µM came to 0% with Toxoplasma gondii [4] and 100% in the data set on Toxoplasma gondii [12]. Also, the IC50 with Toxoplasma gondii [5] amounted to 5.3 µM. Besides, the survival at 5 µM in the data set on Toxoplasma gondii [6] was 52.5%; with Toxoplasma gondii [9], 98.4%. The compound also yielded an inhibitory constant (Ki) at Adenosine kinase of 5.2 µM. Further, the viability at 48 h, 5 µM in data set [7] stood at 100%. In data set [8], the viability at 48 h, 10 µM was 100%. Also, in data set [10], the viability at 48 h, 25 µM is 94.3%.
`Cc1ccc(CSc2ncnc3c2ccn3[C@@H]2O[C@H](CO)[C@@H](O)[C@H]2O)cc1` displayed a Ki at Adenosine kinase of 19 µM. That is a double-digit micromolar value.
Consider `COc1ccc(CSc2ncnc3c2ccn3[C@@H]2O[C@H](CO)[C@@H](O)[C@H]2O)cc1`, for which the survival at 10 µM in the data set with Toxoplasma gondii [1] worked out at 100%; in the data set with Toxoplasma gondii [13], 5%. In addition, the viability at 48 h, 50 µM in [2] was found to be 90.6%. Also, the figures for the survival at 50 µM in the data set with Toxoplasma gondii [3] and with Toxoplasma gondii [11] were 0% and 100%, respectively. For the same compound, the survival at 25 µM with Toxoplasma gondii [4] is 0%; with Toxoplasma gondii [12], 100%. In addition, in the data set with Toxoplasma gondii [5], the IC50 amounted to 4.6 µM. Also, the survival at 5 µM with Toxoplasma gondii [6] came out at 49.8%; in the data set on Toxoplasma gondii [9] it was 100%. On Adenosine kinase, this compound gave a Ki of 5.8 µM. In addition, the viability at 48 h, 5 µM in [7] was found to be 100%. Also, the viability at 48 h, 10 µM in [8] came to 100%. The viability at 48 h, 25 µM in data set [10] was 100%.
On Adenosine kinase, `OC[C@H]1O[C@@H](n2ccc3c(SCc4ccc(Cl)c(Cl)c4)ncnc32)[C@H](O)[C@@H]1O` had a Ki of 29 µM.
On the same count and under the same terms, as for `OC[C@H]1O[C@@H](n2ccc3c(SCc4ccc(F)cc4F)ncnc32)[C@H](O)[C@@H]1O`, the figure is 16 µM.
Still for that read-out and setting: as for `Cc1ccccc1CSc1ncnc2c1ccn2[C@@H]1O[C@H](CO)[C@@H](O)[C@H]1O`, the figure is 228 µM; as for `O=[N+]([O-])c1cccc(CSc2ncnc3c2ccn3[C@@H]2O[C@H](CO)[C@@H](O)[C@H]2O)c1`, 45 µM; as for `OC[C@H]1O[C@@H](n2ccc3c(SCc4c(F)cccc4Cl)ncnc32)[C@H](O)[C@@H]1O`, 7.2 µM.
As to `OC[C@H]1O[C@@H](n2ccc3c(SCc4cccc(C(F)(F)F)c4)ncnc32)[C@H](O)[C@@H]1O`, the affinity at Adenosine kinase, expressed as Ki, was 22 µM.
Same read-out and setting: as for `OC[C@H]1O[C@@H](n2cc(I)c3c(SCc4ccccc4)ncnc32)[C@H](O)[C@@H]1O`, the figure is 82.6 µM; as for `OC[C@H]1O[C@@H](n2ccc3c(SCc4ccc(Cl)cc4)ncnc32)[C@H](O)[C@@H]1O`, 11 µM.
At Adenosine kinase, `O=[N+]([O-])c1ccc(CSc2ncnc3c2ccn3[C@@H]2O[C@H](CO)[C@@H](O)[C@H]2O)cc1` returned a Ki of 35 µM. Compared with the last compound, the Ki is about 3.2-fold higher.
Turning to `OC[C@H]1O[C@@H](n2ccc3c(SCc4ccc(Br)cc4)ncnc32)[C@H](O)[C@@H]1O`, the affinity on Adenosine kinase, expressed as Ki, was 253 µM.
Consider `CC(C)(C)c1ccc(CSc2ncnc3c2ccn3[C@@H]2O[C@H](CO)[C@@H](O)[C@H]2O)cc1`, for which affinity at Adenosine kinase was put at a Ki of 24 µM.
`OC[C@H]1O[C@@H](n2ccc3c(SCc4ccc(OC(F)(F)F)cc4)ncnc32)[C@H](O)[C@@H]1O` gave a Ki on Adenosine kinase of 35 µM.
In turn, `OC[C@H]1O[C@@H](n2ccc3c(SCc4ccc(Cl)cc4Cl)ncnc32)[C@H](O)[C@@H]1O` returned an inhibitory constant (Ki) on Adenosine kinase of 26 µM.
For the compound `OC[C@H]1O[C@@H](n2ccc3c(SCc4ccccc4F)ncnc32)[C@H](O)[C@@H]1O`, on Adenosine kinase, affinity was put at a Ki of 59 µM.
On to `OC[C@H]1O[C@@H](n2ccc3c(SCc4ccccc4Cl)ncnc32)[C@H](O)[C@@H]1O`, for which the Ki at Adenosine kinase came to 36 µM.
The compound `COC(=O)c1ccc(CSc2ncnc3c2ccn3[C@@H]2O[C@H](CO)[C@@H](O)[C@H]2O)cc1` had a Ki on Adenosine kinase of 7 µM. This Ki is about 5.1-fold lower than that of the compound before.
Turning to `C=Cc1ccc(CSc2ncnc3c2ccn3[C@@H]2O[C@H](CO)[C@@H](O)[C@H]2O)cc1`, the affinity on Adenosine kinase, expressed as Ki, was 180 µM. This Ki lies about 26-fold higher than the previous one.
Compound `Cc1cccc(CSc2ncnc3c2ccn3[C@@H]2O[C@H](CO)[C@@H](O)[C@H]2O)c1` yielded a Ki on Adenosine kinase of 8.5 µM.
The compound `OC[C@H]1O[C@@H](n2ccc3c(SCc4ccccc4Br)ncnc32)[C@H](O)[C@@H]1O` had a Ki at Adenosine kinase of 106 µM. This Ki is about 12-fold higher than that of the compound before.
As to `OC[C@H]1O[C@@H](n2cnc3c(SCc4ccccc4)ncnc32)[C@H](O)[C@@H]1O` [6-BENZYLTHIOINOSINE], the Ki at Adenosine kinase worked out at 37.7 µM.
`Nc1ncnc2c1ncn2[C@@H]1O[C@H](CO)[C@@H](O)[C@H]1O` [ADENOSINE] displayed an inhibitory constant (Ki) at Adenosine kinase of 8.9 µM. Compared with the last compound, the Ki is about 4.2-fold lower.
For the compound `CCc1nc(N)nc(N)c1-c1ccc(Cl)cc1` [PYRIMETHAMINE], in [2], the viability at 48 h, 50 µM was found to be 108%. Besides, the survival at 50 µM with Toxoplasma gondii [3] was 5.8%. Further, in the data set on Toxoplasma gondii [4], the survival at 25 µM was 13.8%. In the data set with Toxoplasma gondii [5], the half-maximal inhibitory concentration (IC50) worked out at 5.9 µM. For the same compound, the survival at 5 µM with Toxoplasma gondii [6] was determined as 55.6%. Moreover, the viability at 48 h, 5 µM in [7] amounted to 101%. For the same compound, the viability at 48 h, 10 µM in data set [8] was 100%. In [10], the viability at 48 h, 25 µM came out at 108%. In the data set with Toxoplasma gondii [13], the survival at 10 µM came to 36.5%.
For `Nc1ccc(S(=O)(=O)Nc2ncccn2)cc1` [SULFADIAZINE], in data set [2], the viability at 48 h, 50 µM came to 102%. In the data set with Toxoplasma gondii [3], the survival at 50 µM was 46.4%. Besides, the survival at 25 µM in the data set with Toxoplasma gondii [4] was determined as 59.8%. Also, in the data set with Toxoplasma gondii [5], the IC50 stood at 41.2 µM. The survival at 5 µM with Toxoplasma gondii [6] came out at 74.6%. Besides, the viability at 48 h, 5 µM in [7] worked out at 98.2%. The viability at 48 h, 10 µM in data set [8] was determined as 99.8%. For the same compound, the viability at 48 h, 25 µM in data set [10] was determined as 99.8%. For the same compound, the survival at 10 µM in the data set with Toxoplasma gondii [13] amounted to 64.8%.
